This is one part of the list. A number with no mark means an inactive call.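 The calls were made as follows: active = mean percent activation of the reporter above a cutoff set as the average over tested compounds plus their standard deviation; inactive = the rest.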

Experimental findings from PubChem BioAssay are described below.

The target of this assay is Oxysterols receptor LXR-beta (Homo sapiens) (UniProt P55055). Nature of the assay: nonspecific reporter activation via LXR – cell-based, luminescence, HEK293, H. contortus campaign, counter-screen for hcDAF-12 agonist project, confirmation (AID 743027). To be noted: HEK293 Gal4-LXR tk-luc reporter, 24 h, at 6.8 µM, stronger effect = higher value, normalized: DMSO 0%, positive control 100%. In outline: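 material = Gal4-LXR and tk-luc reporter transfected HEK293 cells | benchmarks = DMSO low control, positive-control high control | compound dosing = one nominal 6.8 µM dose, 0.68% DMSO | repeats = three replicates per compound | times = 24 h compound exposure at 37 °C, 5% CO2 | detection = One-Glo luciferase luminescence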
Chain of Oxysterols receptor LXR-beta (Homo sapiens) (P55055 whole entry, looked up, the tested form may be a part): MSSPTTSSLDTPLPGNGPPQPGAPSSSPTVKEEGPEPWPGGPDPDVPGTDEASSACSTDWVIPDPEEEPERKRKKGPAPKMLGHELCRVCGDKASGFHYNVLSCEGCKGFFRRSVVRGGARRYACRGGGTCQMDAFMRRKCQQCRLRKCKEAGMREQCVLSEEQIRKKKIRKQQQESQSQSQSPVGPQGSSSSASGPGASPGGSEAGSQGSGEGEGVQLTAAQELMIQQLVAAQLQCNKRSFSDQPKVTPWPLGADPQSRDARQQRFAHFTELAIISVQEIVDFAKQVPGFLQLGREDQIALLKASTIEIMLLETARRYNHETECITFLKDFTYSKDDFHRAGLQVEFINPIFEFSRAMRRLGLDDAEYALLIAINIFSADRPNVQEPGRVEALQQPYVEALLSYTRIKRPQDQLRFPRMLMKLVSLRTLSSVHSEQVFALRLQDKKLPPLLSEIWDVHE
For orientation: A counterscreen serves to expose hits that act by an unwanted route or on another target.
For the compound `Cc1nc2cc(NC(=O)Nc3cccc(F)c3)ccc2n1C`, the activation was 1.98%.

Take `COc1ccc(OCc2cc(C(=O)N3CCCC3)no2)c2ccccc12`: the activation was 0.67%.

`COc1ccc(CNC(=O)c2ccc3oc(C(C)C)nc3c2)cc1`: the activation is 0.72%.

On to `Cc1cccc(-c2nc3ccccc3c(=O)n2NC(=O)Cc2ccc(Cl)cc2)c1`, for which the activation was -0.04%.

For `CCS(=O)(=O)N1Cc2ccccc2CC1C(=O)Nc1nc2ccc(F)cc2s1` (configuration not stated), the activation was 0.39%.

Turning to `C/C(=N/NC(=S)Nc1ccccc1)c1ccc2c(c1)OCO2`, the activation is 0.01%.

With `Cc1ccc2nc(-c3ccccc3)c(CC3CCCCC3)n2c1`, the activation was 0.85%.

Consider `O=C(OCC(=O)c1c[nH]c2ccccc12)c1cccc(O)c1`, for which the activation is 0.27%.

On to `Fc1ccc2nc(Nc3nc4c(s3)CCCC4)sc2c1`, for which the activation was 1.24%.

For `O=C(c1cc(-c2ccccc2O)on1)N1CCCC1`, the activation was 0.82%.

Take `O=C(/C=C/c1cnc2ccccc2n1)NC1CCCCCC1`: the activation was 0.79%.

Take `Cc1ccc(NN=Nc2nc3c([nH]2)c(=O)n(C)c(=O)n3C)cc1`: the activation is -0.08%.

Regarding `Cc1ccccc1Nc1nnc(SCC(=O)c2cc3ccccc3o2)s1`, the activation was -0.11%.

As for `CCS(=O)(=O)c1cc([N+](=O)[O-])c(Sc2ccccc2N)s1`, the activation was 0.38%.

For the compound `Cc1ccnc(NC(=O)c2ccoc2C)c1`, the activation is 0.3%.

For the compound `Cc1ccccc1C(=O)N[C@H](C(=O)N1CCC[C@H]1C(=O)NCc1ccccc1)C(C)C`, the activation was -0.15%.

`CC(C)c1ccc(C=NNc2ccc([N+](=O)[O-])cn2)cc1`: the activation is 1.84%.
